# Screens as filed in PubChem.
# Shown are actives, neighbours in structure and some others; about 0.7% of the full set was active somewhere.
# CaV13 FRET inh: Disruptors of the CACNA1D IQ motif to Ca2+-dependent inactivation inhibitor domain association, primary screening, Förster resonance energy transfer in intact living …. HEK cells, CFP/YFP FRET ICDI-IQ, plate reader, 10 min; percent FRET-ratio fall versus neutral wells. inhibition, % at 12.3 µM. hit rate 0.098% among 340,000. AID 743397;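 active means mean replicate inhibition of at least 30% and at least 1% of replicates passing that level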;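 further: 0% = median of the neutral control wells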
# RAD54 branch: RAD54 (human) branch migration inhibition; Q92698; RAD54 Holliday junction branch migration, FAM/BHQ fluorescence; inhibition, % at 10.4 µM; hit rate 0.14% among 360,000; AID 602329;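 active means mean normalized replicate activity at least 40 and at least half of replicates scoring 40 or more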;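 further: 0% = median of neutral control wells and 100% = median of positive control wells; inhibitors cause a drop in the FAM fluorescence signal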
# Target sequence (Q92698 whole entry, looked up): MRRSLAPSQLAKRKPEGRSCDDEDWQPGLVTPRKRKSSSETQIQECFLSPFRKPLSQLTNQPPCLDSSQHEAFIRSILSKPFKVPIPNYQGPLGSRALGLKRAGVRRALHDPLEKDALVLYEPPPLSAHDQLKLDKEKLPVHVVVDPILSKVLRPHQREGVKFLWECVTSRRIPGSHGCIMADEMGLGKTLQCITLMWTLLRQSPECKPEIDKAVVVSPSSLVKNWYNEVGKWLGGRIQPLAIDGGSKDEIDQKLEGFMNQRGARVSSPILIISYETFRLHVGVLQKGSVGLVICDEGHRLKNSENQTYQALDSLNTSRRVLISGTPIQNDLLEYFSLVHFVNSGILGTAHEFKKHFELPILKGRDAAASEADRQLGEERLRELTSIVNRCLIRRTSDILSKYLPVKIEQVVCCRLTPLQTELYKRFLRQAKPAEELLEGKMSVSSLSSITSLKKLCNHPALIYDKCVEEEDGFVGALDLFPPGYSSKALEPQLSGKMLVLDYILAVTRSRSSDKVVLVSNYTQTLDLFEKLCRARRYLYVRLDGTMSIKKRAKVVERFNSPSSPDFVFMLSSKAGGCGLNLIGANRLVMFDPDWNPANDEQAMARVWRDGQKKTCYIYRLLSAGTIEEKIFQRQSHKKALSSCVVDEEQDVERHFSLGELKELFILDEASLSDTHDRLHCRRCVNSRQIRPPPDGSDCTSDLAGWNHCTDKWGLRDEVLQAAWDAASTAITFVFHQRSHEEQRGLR
# RAD52 anneal inh: blocks human RAD52 DNA annealing; P43351; recombinant RAD52 DNA annealing, FRET fluorescence; inhibition, % at 18.7 µM; hit rate 0.46% among 360,000; AID 651710;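 active means every replicate showing at least 50% inhibition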
# FN deposition inh: fibronectin deposition inhibition; AH1F fibroblasts, Alexa488-fibronectin deposition fluorescence, overnight; hit rate 0.086% among 350,000; inhibition, % at 12.6 µM;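 active means mean inhibition across replicates of 30% or more, regardless of how many single replicates reach that level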;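 further: positive control wells lacked labelled fibronectin entirely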
#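 test system = AH1F fibroblasts assembling fluorescent fibronectin matrix | quantity = 10000 AH1F cells per well | buffer or medium = DMEM plus 2% serum, read in PBS | doses = single dose, pinned | incubation = 1 h cell attachment, overnight exposure to compound and label | detection = fluorescence at 485 nm excitation, 525 nm emission | read-out basis = inhibition from reduced deposited-fibronectin fluorescence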
# Glyco luc inh: N-linked glycosylation inhibition; reporter increase, % at 12.5 µM; hit rate 0.23% among 360,000; D54 ERlucT glycosylation luciferase reporter, 24 h; percent of 100 nM tunicamycin response;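 active means mean luciferase reporter signal, scaled so untreated is 0 and the glycosylation-blocking control 100, at or above a set limit in every replicate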;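 further: luciferase carries N-glycosylation sites so blocking glycosylation raises the light; 0% = median of neutral control wells and 100% = median of 100 nM tunicamycin wells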
# * = called active by the depositor; · = no result given; ! = repeats disagree.
SMILES,CaV13 FRET inh,RAD54 branch,RAD52 anneal inh,FN deposition inh,Glyco luc inh
Cc1[nH]nc2c1C(c1ccc(-c3ccc(Cl)cc3)o1)C(C#N)=C(N)O2 (stereo not drawn),-4,·,·,13,29*
C[C@@H]1CCCCO[C@@H](CN(C)CC2CCCCC2)[C@H](C)CN([C@H](C)CO)C(=O)c2cc(NC(=O)NC3CCCCC3)ccc2O1,·,-5,·,4,·
CCNC(=O)[C@H]1[C@H](CO)[C@H]2Cn3c(ccc(-c4ccncc4)c3=O)[C@H]2N1Cc1ccccc1,·,-13,-4,·,·
CCn1c2ccccc2c2nc3cc(OC)c(OC)cc3nc21,3,26,·,35*,1
CCOC(=O)c1c(NC(=O)c2ccc(S(=O)(=O)N3CCOCC3)cc2)sc2c1CC(C)(C)NC2(C)C,-6,3,-13,4,2
Cc1ccc(/C=C2\SC(=S)N(CCC(=O)N3CCCCC3)C2=O)cc1,-2,27,-6,-9,18
COc1cc2nc3c4ccccc4n(CC#N)c3nc2cc1OC,-8,·,·,·,·
C[C@@]12C(=O)Nc3ccc(Cl)cc3C(=O)N1[C@H]1c3ccccc3OC[C@@H]1[C@@H]2c1ccccc1,·,-4,·,·,28*
COc1cc(-c2noc(C)c2-c2ccc3[nH]ccc3c2)cc(OC)c1OC,·,2,·,·,48*
COc1cccc(NC(=O)Nc2ccc3c(c2)C(=O)N(C)C[C@H](OC)[C@H](C)CN[C@@H](C)CO3)c1,·,4,41,-7,·
COc1ccc(NC(=O)N[C@H]2CC[C@H](CCn3cc(C4(O)CCCC4)nn3)O[C@H]2CO)cc1,·,-8,-9,12,·
CC(C)NC(=O)N(C)C[C@@H]1OCCCC[C@H](C)Oc2ccc(NC(=O)CCC(F)(F)F)cc2C(=O)N([C@@H](C)CO)C[C@H]1C,·,-3,-1,-2,·
Cc1ccc(S(=O)(=O)N(C)C[C@H]2Oc3ccc(NC(=O)C4CCCCC4)cc3C(=O)N([C@H](C)CO)C[C@H]2C)cc1,-7,0,24,-16,45*
C[C@@H]1CN([C@@H](C)CO)C(=O)Cc2cc(NC(=O)Cc3ccccc3)ccc2O[C@H]1CN(C)C(=O)Nc1ccc2c(c1)OCO2,·,-2,-9,·,·
COc1ccc(CNC(=O)C[C@@H]2C[C@@H]3c4cc(NC(=O)CC5CC5)ccc4O[C@@H]3[C@@H](CO)O2)cc1,·,-9,·,7,·
CCOc1ccc(NC(=O)c2ccc(CNc3c(NC4CCCCC4)c(=O)c3=O)cc2)cc1,-5,-2,-10,33*,3
COc1ccc(-c2cc3ccccc3oc2=O)cc1NC(=O)c1ccc(Br)o1,·,8,·,·,-4
CCCN1C[C@H](C)[C@@H](OC)CN(C)C(=O)c2cc(NC(=O)Nc3cccc(F)c3)ccc2OC[C@H]1C,·,8,·,8,·
C[C@@H]1CN([C@H](C)CO)S(=O)(=O)c2ccc(C#Cc3ccccc3)cc2O[C@@H]1CN(C)C(=O)CN(C)C,-2,17,68*,-2,-1
CN(C)S(=O)(=O)c1ccc(N2CCCC2)c(C(=O)Nc2nc(-c3ccc(F)c(F)c3)cs2)c1,-6,·,·,-4,2
CCCCCCCCCCOC(=O)Cn1c(COc2ccc(OC)cc2)[n+](C)c2ccccc21,·,58*!,·,·,19
COc1ccc(CN2CC3(C2)CN(C(=O)CN(C)C)[C@@H](CO)c2[nH]c4cc(OC)ccc4c23)cc1,·,·,67*,·,·
CC(C)NC(=O)Nc1ccc2c(c1)C(=O)N(C)[C@@H]1CC[C@H](CC(=O)Nc3ccccc3)O[C@H]1CO2,·,-8,2,-1,·
CO[C@@H]1CN(C)C(=O)c2ccc(NC(=O)Nc3ccccc3F)cc2OC[C@@H](C)N(C(C)=O)C[C@H]1C,·,·,-5,·,·
COc1ccc(S(=O)(=O)N2CCCCN3[C@@H](CO)[C@@H](c4ccc(C5=CCCCC5)cc4)[C@@H]3C2)cc1,·,-12,50*,·,·
SMILES,CaV13 FRET inh,RAD54 branch,RAD52 anneal inh,FN deposition inh,Glyco luc inh
CCn1c2ccccc2c2cc(NC(=O)COC(=O)c3cc(S(N)(=O)=O)c(Cl)cc3Cl)ccc21,-1,·,-5,9,40*
COc1ccccc1CN1CC2(C1)[C@H](c1ccccc1)[C@H](CO)N2Cc1ccccc1,·,·,-100,·,·
C[C@H](CO)N1C[C@H](C)[C@H](CN(C)C(=O)CN(C)C)Oc2cc(C#Cc3ccccc3)ccc2S1(=O)=O,·,8,60*,15,·
CCOc1ccc2nc(NCCNC(=O)Nc3cccc(C)c3)c(C#N)cc2c1,-5,-8,·,0,42*
COc1ccccc1NC(=O)Cn1nnc(C(=O)NCc2cccs2)c1N,-15,3,-8,-5,28*
C[C@H]1CCCCO[C@H](CN(C)Cc2ccccc2)[C@@H](C)CN([C@@H](C)CO)C(=O)c2cc(NC(=O)Nc3ccc(F)cc3)ccc2O1,·,3,49,·,·
COc1cc(C(=O)NCCCNc2nc3c(C)cc(C)cc3cc2C#N)cc(OC)c1OC,59*,·,-13,3,5
O=C(C[C@H]1C=C[C@@H](NC(=O)Nc2ccc(C(F)(F)F)cc2)[C@@H](CO)O1)NCc1ccccn1,·,·,13,-2,·
Cc1cc(NCCN2CCOCC2)n2c(nc3ccccc32)c1C#N,-5,7,·,3,2
CC(C)Sc1ccccc1C(=O)Nc1ccc2c(c1)n(C)c(=O)n2C,-21,6,-7,-5,34*
CCOc1cc(C(=O)Nc2ccc(N3CCOCC3)cc2)cc(Br)c1OC,-7,-4,-6,·,32*
CC(=O)/C=C/c1ccccc1Oc1c(F)c(F)nc(F)c1F,-4,3,-11,4,60*
Cc1ccc2c(c1)[C@H]1[C@H](CO2)[C@H](c2ccccc2)[C@]2(C)C(=O)Nc3ccc(Br)cc3C(=O)N12,-11,0,-38,3,30*
CN1CCN(C(=O)C[C@@H]2C[C@@H]3c4cc(NC(=O)C5CCC5)ccc4O[C@@H]3[C@@H](CO)O2)CC1,·,3,-4,·,·
COc1cccc(NC(=O)Nc2ccc3c(c2)C(=O)N(C)C[C@H](OC)[C@@H](C)CN[C@H](C)CO3)c1,·,24,67*,-1,·
O=C(/C=C/c1cn(-c2ccccc2)nc1-c1cccnc1)c1ccco1,1,·,-14,-7,32*
